ChEMBL document CHEMBL1671686, “Carbapenem-resistant KPC-2-producing Escherichia coli in a Tel Aviv Medical Center, 2005 to 2008” (2010)
Values after ≈ are worked out from the molar mass of the structure shown.

Legend:
Format in all cases: functional
[1] = test system: Escherichia coli; assay: Antimicrobial activity against Escherichia coli isolate 386T expressing beta-lactamase KPC2, OXA-9 and PFGE cluster 1 isolated from wound of patient by Etest
Outline: (§1)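 Transformant strains. Plasmids purified from the clinical isolates were electroporated into E. coli DH10B. Transformants were selected on LB agar with 100 μg/ml ampicillin, and colonies were PCR-screened for blaKPC before susceptibility testing.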

[2] = test system: Escherichia coli; assay: Antimicrobial activity against Escherichia coli isolate 157T expressing beta-lactamase KPC2 and PFGE cluster 3 isolated from urine of patient by Etest; outline: as §1
[3] = test system: Escherichia coli; assay: Antimicrobial activity against Escherichia coli isolate 544 expressing beta-lactamase KPC2, TEM and PFGE cluster 4 isolated from abscess of patient by Etest
[4] = test system: Escherichia coli; assay: Antimicrobial activity against Escherichia coli isolate 329T expressing beta-lactamase KPC2 and PFGE cluster 2 isolated from blood of patient by Etest; outline: as §1
[5] = test system: Escherichia coli; assay: Antimicrobial activity against Escherichia coli isolate 360T expressing beta-lactamase KPC2, OXA-9 and PFGE cluster 1 isolated from urine of patient by Etest; outline: as §1
[6] = test system: Escherichia coli; assay: Antimicrobial activity against Escherichia coli isolate 540 expressing beta-lactamase KPC2, TEM and PFGE cluster 4 isolated from synovial fluid of patient by Etest
[7] = test system: Escherichia coli; assay: Antimicrobial activity against Escherichia coli isolate 1679 expressing beta-lactamase KPC2, SHV-12, TEM and PFGE cluster 6 isolated from peritoneal fluid of patient by Etest
[8] = test system: Escherichia coli; assay: Antimicrobial activity against Escherichia coli isolate 547T expressing beta-lactamase KPC2 and PFGE cluster 4 isolated from blood of patient by Etest; outline: as §1
[9] = test system: Escherichia coli; assay: Antimicrobial activity against Escherichia coli isolate 547 expressing beta-lactamase KPC2, TEM and PFGE cluster 4 isolated from blood of patient by Etest
[10] = test system: Escherichia coli; assay: Antimicrobial activity against Escherichia coli isolate 543 expressing beta-lactamase KPC2, CTX-M-15, TEM and PFGE cluster 4 isolated from synovial fluid of patient by Etest
[11] = test system: Escherichia coli; assay: Antimicrobial activity against Escherichia coli isolate 157 expressing beta-lactamase KPC2, CTX-M-15, TEM and PFGE cluster 3 isolated from urine of patient by Etest; settings: isolate 157, Urine
[12] = test system: Escherichia coli; assay: Antimicrobial activity against Escherichia coli isolate 329 expressing beta-lactamase KPC2, CTX-M-2, TEM and PFGE cluster 2 isolated from blood of patient by Etest
[13] = test system: Escherichia coli; assay: Antimicrobial activity against Escherichia coli isolate 339 expressing beta-lactamase KPC2, TEM and PFGE cluster 5 isolated from peritoneal fluid of patient by Etest
[14] = test system: Escherichia coli; assay: Antimicrobial activity against Escherichia coli isolate 1679T expressing beta-lactamase KPC2, TEM and PFGE cluster 6 isolated from peritoneal fluid of patient by Etest; outline: as §1
[15] = test system: Escherichia coli; assay: Antimicrobial activity against Escherichia coli DH10B by Etest; settings: K-12 DH10B
[16] = test system: Escherichia coli; assay: Antimicrobial activity against Escherichia coli isolate 339T expressing beta-lactamase KPC2 and PFGE cluster 5 isolated from peritoneal fluid of patient by Etest; outline: as §1
[17] = test system: Escherichia coli; assay: Antimicrobial activity against Escherichia coli isolate 543T expressing beta-lactamase KPC2 and PFGE cluster 4 isolated from synovial fluid of patient by Etest; outline: as §1
[18] = test system: Escherichia coli; assay: Antimicrobial activity against Escherichia coli isolate 386 expressing beta-lactamase KPC2, CTX-M-15, OXA-9, TEM and PFGE cluster 1 isolated from wound of patient by Etest
[19] = test system: Escherichia coli; assay: Antimicrobial activity against Escherichia coli isolate 360 expressing beta-lactamase KPC2, CTX-M-15, OXA-9, TEM and PFGE cluster 1 isolated from urine of patient by Etest; settings: isolate 360, Urine
[20] = test system: Escherichia coli; assay: Antimicrobial activity against Escherichia coli isolate 1679T expressing beta-lactamase KPC2, TEM and PFGE cluster 6 isolated from peritoneal fluid of patient by agar dilution method; outline: as §1
[21] = test system: Escherichia coli; assay: Antimicrobial activity against Escherichia coli isolate 339 expressing beta-lactamase KPC2, TEM and PFGE cluster 5 isolated from peritoneal fluid of patient by agar dilution method
Outline: (§2)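 Clinical carbapenem-resistant E. coli isolates from the hospital, February 2005 to October 2008. Carbapenem MICs were determined by agar dilution following CLSI protocols.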

[22] = test system: Escherichia coli; assay: Antimicrobial activity against Escherichia coli isolate 540 expressing beta-lactamase KPC2, TEM and PFGE cluster 4 isolated from synovial fluid of patient by agar dilution method; outline: as §2
[23] = test system: Escherichia coli; assay: Antimicrobial activity against Escherichia coli isolate 360T expressing beta-lactamase KPC2, OXA-9 and PFGE cluster 1 isolated from urine of patient by agar dilution method; outline: as §1
[24] = test system: Escherichia coli; assay: Antimicrobial activity against Escherichia coli isolate 1679 expressing beta-lactamase KPC2, SHV-12, TEM and PFGE cluster 6 isolated from peritoneal fluid of patient by agar dilution method; outline: as §2
[25] = test system: Escherichia coli; assay: Antimicrobial activity against Escherichia coli isolate 386T expressing beta-lactamase KPC2, OXA-9 and PFGE cluster 1 isolated from wound of patient by agar dilution method; outline: as §1
[26] = test system: Escherichia coli; assay: Antimicrobial activity against Escherichia coli isolate 386 expressing beta-lactamase KPC2, CTX-M-15, OXA-9, TEM and PFGE cluster 1 isolated from wound of patient by agar dilution method
Outline: (§3)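 Clinical carbapenem-resistant E. coli isolates collected Feb 2005–Oct 2008. Carbapenem MICs determined by agar dilution following CLSI protocols.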

[27] = test system: Escherichia coli; assay: Antimicrobial activity against Escherichia coli isolate 543T expressing beta-lactamase KPC2 and PFGE cluster 4 isolated from synovial fluid of patient by agar dilution method; outline: as §1
[28] = test system: Escherichia coli; assay: Antimicrobial activity against Escherichia coli isolate 157T expressing beta-lactamase KPC2 and PFGE cluster 3 isolated from urine of patient by agar dilution method; outline: as §1
[29] = test system: Escherichia coli; assay: Antimicrobial activity against Escherichia coli isolate 339T expressing beta-lactamase KPC2 and PFGE cluster 5 isolated from peritoneal fluid of patient by agar dilution method; outline: as §1
[30] = test system: Escherichia coli; assay: Antimicrobial activity against Escherichia coli isolate 360 expressing beta-lactamase KPC2, CTX-M-15, OXA-9, TEM and PFGE cluster 1 isolated from urine of patient by agar dilution method; settings: isolate 360, Urine; outline: as §3
[31] = test system: Escherichia coli; assay: Antimicrobial activity against Escherichia coli isolate 547 expressing beta-lactamase KPC2, TEM and PFGE cluster 4 isolated from blood of patient by agar dilution method; outline: as §3
[32] = test system: Escherichia coli; assay: Antimicrobial activity against Escherichia coli isolate 544 expressing beta-lactamase KPC2, TEM and PFGE cluster 4 isolated from abscess of patient by agar dilution method; outline: as §2
[33] = test system: Escherichia coli; assay: Antimicrobial activity against Escherichia coli isolate 543 expressing beta-lactamase KPC2, CTX-M-15, TEM and PFGE cluster 4 isolated from synovial fluid of patient by agar dilution method; outline: as §2
[34] = test system: Escherichia coli; assay: Antimicrobial activity against Escherichia coli isolate 329 expressing beta-lactamase KPC2, CTX-M-2, TEM and PFGE cluster 2 isolated from blood of patient by agar dilution method; outline: as §2
[35] = test system: Escherichia coli; assay: Antimicrobial activity against Escherichia coli isolate 547T expressing beta-lactamase KPC2 and PFGE cluster 4 isolated from blood of patient by agar dilution method; outline: as §1
[36] = test system: Escherichia coli; assay: Antimicrobial activity against Escherichia coli isolate 157 expressing beta-lactamase KPC2, CTX-M-15, TEM and PFGE cluster 3 isolated from urine of patient by agar dilution method; settings: isolate 157, Urine; outline: as §3
[37] = test system: Escherichia coli; assay: Antimicrobial activity against Escherichia coli isolate 329T expressing beta-lactamase KPC2 and PFGE cluster 2 isolated from blood of patient by agar dilution method; outline: as §1

Work on CN(C)c1cc(NC(=O)CNC(C)(C)C)c(O)c2c1C[C@H]1C[C@H]3[C@H](N(C)C)C(O)=C(C(N)=O)C(=O)[C@@]3(O)C(O)=C1C2=O [TIGECYCLINE] yielded an MIC [1] of 0.19 µg/mL (≈ 0.324 µM), an MIC [2] of 0.19 µg/mL (≈ 0.324 µM) and an MIC [3] of 0.38 µg/mL (≈ 0.649 µM). For the same molecule, the MIC [4] was 0.125 µg/mL (≈ 0.213 µM), the MIC [5] was 0.125 µg/mL (≈ 0.213 µM) and the MIC [6] was 0.19 µg/mL (≈ 0.324 µM). The MIC [7] was 0.125 µg/mL (≈ 0.213 µM), the MIC [8] was 0.125 µg/mL (≈ 0.213 µM) and the MIC [9] was 0.125 µg/mL (≈ 0.213 µM). For the same molecule, the MIC [10] was 0.19 µg/mL (≈ 0.324 µM), the MIC [11] was 0.38 µg/mL (≈ 0.649 µM) and the MIC [12] was 0.19 µg/mL (≈ 0.324 µM). For the same molecule, the MIC [13] was 0.19 µg/mL (≈ 0.324 µM), the MIC [14] was 0.38 µg/mL (≈ 0.649 µM) and the MIC [15] was 0.125 µg/mL (≈ 0.213 µM). It also gave an MIC [16] of 0.19 µg/mL (≈ 0.324 µM), an MIC [17] of 0.125 µg/mL (≈ 0.213 µM) and an MIC [18] of 0.75 µg/mL (≈ 1.28 µM). It also gave an MIC [19] of 0.75 µg/mL (≈ 1.28 µM).
C[C@@H](O)[C@H]1C(=O)N2C(C(=O)O)=C(S[C@@H]3CN[C@H](C(=O)Nc4cccc(C(=O)O)c4)C3)[C@H](C)[C@H]12 showed an MIC [20] of 1 µg/mL (≈ 2.1 µM), an MIC [21] of 16 µg/mL (≈ 33.6 µM) and an MIC [22] of 16 µg/mL (≈ 33.6 µM). The MIC [23] was 1 µg/mL (≈ 2.1 µM), the MIC [24] was 32 µg/mL (≈ 67.3 µM) and the MIC [25] was 1 µg/mL (≈ 2.1 µM). The MIC [26] was 8 µg/mL (≈ 16.8 µM), the MIC [27] was 2 µg/mL (≈ 4.21 µM) and the MIC [28] was 4 µg/mL (≈ 8.41 µM). It also gave an MIC [29] of 4 µg/mL (≈ 8.41 µM), an MIC [30] of 8 µg/mL (≈ 16.8 µM) and an MIC [31] of 8 µg/mL (≈ 16.8 µM). For the same molecule, the MIC [32] was 16 µg/mL (≈ 33.6 µM), the MIC [33] was 16 µg/mL (≈ 33.6 µM) and the MIC [15] was 0.023 µg/mL (≈ 0.0484 µM). It also gave an MIC [34] of 32 µg/mL (≈ 67.3 µM), an MIC [35] of 0.25 µg/mL (≈ 0.526 µM) and an MIC [36] of 8 µg/mL (≈ 16.8 µM). It also gave an MIC [37] of 4 µg/mL (≈ 8.41 µM).
